Compound activity from PubChem BioAssay.
A selection: hits, their analogues and other compounds. The true share with any hit is near 5.7%.
CSC inhib: cancer stem cell inhibition; inhibition, % at 7.5 µM; cancer stem cell-like cells viability, luminescence; hit rate 1.1% among 300,000; AID 2717; in the data active means inhibition above about 75%; tested in HMLE shEcad cells
Calb FLC: affects C. albicans growth with fluconazole; growth inhibition, % (no concentration beside the values); hit rate 0.57% among 300,000; C. albicans CaCi-2 (fluconazole-resistant clinical isolate) + fluconazole, Alamar Blue growth, 48 h; AID 1979;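 active means growth inhibition above about 58% in most replicates, limit read from the data, passing the limit was not always enough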;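 further: all wells also contain fluconazole at 8 µg/ml as a sub-toxic cotreatment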
SKKanGAS inh: SKKanGAS growth inhibition | S. pyogenes SKKanGAS, kanamycin growth, BacTiter-Glo, 6 h | inhibition, % at 7.5 µM | hit rate 1.3% among 300,000;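 active means mean replicate score, as percent of positive control median, at least 50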;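 further: strain carries kanamycin resistance gene driven by streptokinase promoter and grows in 40 µg/ml kanamycin; loss of luminescence reflects streptokinase promoter inhibition or plain growth inhibition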
Beta cell apopt: beta cell apoptosis inhibition. protection from apoptosis, % (concentration not given with the values). INS-1E cytokine-induced death, ATP luminescence, 48 h; percent of positive-control rescue, neutral wells zero. hit rate 0.8% among 300,000;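 active means Every replicate reaches about 75%, or at least half do and their mean reaches it too, limit read from the data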;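 further: higher means more ATP so stronger rescue from cytokine killing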
T cruzi inh: blocks replication of Trypanosoma cruzi; T. cruzi beta-gal in NIH3T3, luminescence, 90 h; hit rate 1.4% among 300,000; inhibition, % (concentration not given with the values);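 active means mean inhibition across valid replicates above about 55%, limit read from the data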;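 further: signal also drops with host cell toxicity which is not excluded here; higher percent means less beta-gal luminescence so fewer parasites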
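System: Mouse NIH/3T3 fibroblasts infected with β-gal-expressing T. cruzi Tulahuen C4 | Quantity: NIH/3T3 cells, 5,000 per well | Reagent: 5000 reporter trypomastigotes per well | Dosing: Compound pinned at 50 nL/well, DMSO | Schedule: 3 h host attachment, then at least 90 h co-culture | Detection: GalScreen luminescence, 60 min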
Mdm2-MdmX inh: inhibitors of human Mdm2/MdmX interaction; O15151+Q00987; SaOS-2 split-luciferase Mdm2/MdmX complementation, luminescence; hit rate 3% among 330,000; inhibition, % at 8 µM;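 active means inhibition of at least 50% at 8 µM in the primary screen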
Mdm2-MdmX conf: human Mdm2/MdmX binding inhibition, confirmed | shares compounds with Mdm2-MdmX inh | luminescent assay | hit rate 55% among 10,000 | inhibition, % at 8 µM; in the data active means inhibition above about 40%
FLuc counter: inhibits full-length luciferase, flagging false Mdm2/MdmX hits. shares compounds with Mdm2-MdmX inh. SaOS-2 full-length luciferase counterscreen, luminescence. inhibition, % at 8 µM. hit rate 77% among 6,200. AID 504607;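 active means mean inhibition at 8 µM reaching about 37%, which flags the compound as non-specific, limit read from the data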;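 further: p53-null SaOS-2 cells with luciferase driven by a doxycycline-inducible promoter; compound on cells about two nights before reading with doxycycline added after day one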
Hits are given with their value.

What do the screens show for `Cc1noc2ncnc(Sc3c(Cl)cccc3Cl)c12`?
CSC inhib: inactive; Calb FLC: inactive; SKKanGAS inh: inactive; Beta cell apopt: inactive; T cruzi inh: inactive; Mdm2-MdmX inh: 53.5; Mdm2-MdmX conf: inactive

How did N=C1/C(=C\c2ccc(Br)o2)C(=O)N=C2SC(CC(=O)N3CCCCC3)=NN12 do in these assays?
CSC inhib: inactive; Calb FLC: inactive; SKKanGAS inh: inactive; Beta cell apopt: inactive; T cruzi inh: inactive; Mdm2-MdmX inh: inactive

What do the screens show for `CCc1ccc(-c2cc(C(F)(F)F)n3nc(C(=O)Nc4cnn(Cc5ccc(C)cc5)c4)cc3n2)s1`?
CSC inhib: inactive; Calb FLC: inactive; SKKanGAS inh: inactive; Beta cell apopt: 76.4; T cruzi inh: inactive; Mdm2-MdmX inh: 51.1; Mdm2-MdmX conf: inactive

Results for C#CCOc1ccc(Cl)cc1/C=N/O ?
Calb FLC: inactive; SKKanGAS inh: inactive; T cruzi inh: inactive; Mdm2-MdmX inh: inactive

How did Cc1ccc(S(=O)(=O)NCc2ccccc2)cc1C(=O)NC(C)c1ccc(S(N)(=O)=O)cc1 (stereo not given) do in these assays?
Mdm2-MdmX inh: inactive

What do the screens show for `COc1cccc(C(=O)c2sc(NC(C)C)nc2N)c1`?
Calb FLC: inactive; SKKanGAS inh: inactive; Beta cell apopt: inactive; Mdm2-MdmX inh: 76; Mdm2-MdmX conf: 44; FLuc counter: 111

How did CCOC(=O)C(Cc1ccccc1)C(=O)NCc1ccccc1 (stereo not given) do in these assays?
CSC inhib: inactive; Calb FLC: inactive; SKKanGAS inh: inactive; Beta cell apopt: inactive; T cruzi inh: inactive; Mdm2-MdmX inh: inactive

How did C=CCn1c(=N)n(CC(=O)c2ccccc2)c2ccccc21 do in these assays?
CSC inhib: inactive; Calb FLC: inactive; SKKanGAS inh: inactive; Beta cell apopt: inactive; T cruzi inh: inactive; Mdm2-MdmX inh: inactive

Results for CCN(CC)CCCN(C(=O)c1ccc(OC)cc1)c1nc(-c2ccc(OC)cc2)cs1 ?
CSC inhib: inactive; Calb FLC: inactive; SKKanGAS inh: inactive; Beta cell apopt: inactive; T cruzi inh: inactive; Mdm2-MdmX inh: 50; Mdm2-MdmX conf: 40; FLuc counter: 58

What do the screens show for `O=Cc1ccc(Sc2nnc(-c3ccccc3)o2)c([N+](=O)[O-])c1`?
CSC inhib: inactive; Calb FLC: inactive; SKKanGAS inh: inactive; Beta cell apopt: inactive; T cruzi inh: inactive; Mdm2-MdmX inh: inactive

Results for Cc1ccc(S(=O)(=O)N(C)C)cc1[N+](=O)[O-] ?
CSC inhib: inactive; Calb FLC: inactive; SKKanGAS inh: inactive; Beta cell apopt: inactive; T cruzi inh: inactive; Mdm2-MdmX inh: inactive

How did COc1cc(Cn2c(-c3nonc3N)nc3ccccc32)ccc1C do in these assays?
CSC inhib: inactive; Calb FLC: inactive; SKKanGAS inh: inactive; Beta cell apopt: inactive; T cruzi inh: inactive; Mdm2-MdmX inh: 54.8; Mdm2-MdmX conf: 62.0; FLuc counter: 46.4

Results for CCCCOc1ccc(S(=O)(=O)N2CCCCC2)cc1 ?
CSC inhib: inactive; Calb FLC: inactive; SKKanGAS inh: inactive; Beta cell apopt: inactive; T cruzi inh: inactive; Mdm2-MdmX inh: inactive

How did COc1ccc(Cn2cnc3c4cc(F)ccc4n(C)c3c2=O)cc1 do in these assays?
CSC inhib: inactive; Calb FLC: inactive; SKKanGAS inh: inactive; Beta cell apopt: inactive; Mdm2-MdmX inh: 65; Mdm2-MdmX conf: inactive

What do the screens show for `c1cncc(CNc2nc(-c3cccnc3)nc3ccccc23)c1`?
CSC inhib: inactive; Calb FLC: inactive; SKKanGAS inh: inactive; Beta cell apopt: inactive; T cruzi inh: inactive; Mdm2-MdmX inh: inactive

How did COc1ccc(NC(=O)C(=O)NCC(c2ccco2)N2CCc3ccccc3C2)cc1OC (stereo not given) do in these assays?
CSC inhib: inactive; Calb FLC: inactive; SKKanGAS inh: inactive; Beta cell apopt: inactive; T cruzi inh: inactive; Mdm2-MdmX inh: inactive

How did Cc1cc(Nc2ccc(Cl)cc2)nc(NCc2ccccc2)n1 do in these assays?
CSC inhib: inactive; Calb FLC: inconclusive; SKKanGAS inh: inactive; Beta cell apopt: inactive; T cruzi inh: inactive; Mdm2-MdmX inh: 63; Mdm2-MdmX conf: 42; FLuc counter: 75
